# From PubChem BioAssay
# Rows were chosen to be rich in hits. Some 3.1% of all compounds tested hit in one or more screens of this group.
# KCNQ1 inh – human KCNQ1 channel inhibition | P51787 | CHO-K1 KCNQ1, FluxOR thallium flux fluorescence; hits give high values | B-score at 10 µM | 310,000 compounds, 1.3% hits;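 active = compounds whose thallium flux B-score, printed positive for inhibition, exceeds three library SD while starting fluorescence stays within three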;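 note: channel opened by potassium depolarization with thallium stimulus after 20 min compound exposure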
# KCNK9 block – inhibitors of human KCNK9 two-pore domain potassium channel; Q9NPC2; B-score at 10 µM; HEK293 KCNK9, FluxOR thallium flux fluorescence; hits give low values; 310,000 compounds, 1.2% hits;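 active = ratio B-score over 3 SD below the library mean, with starting fluorescence within 5 SD of its mean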;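 note: negative B-score means less thallium flux so channel inhibition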
# Target sequence (Q9NPC2 whole entry, looked up, the tested form may be a part): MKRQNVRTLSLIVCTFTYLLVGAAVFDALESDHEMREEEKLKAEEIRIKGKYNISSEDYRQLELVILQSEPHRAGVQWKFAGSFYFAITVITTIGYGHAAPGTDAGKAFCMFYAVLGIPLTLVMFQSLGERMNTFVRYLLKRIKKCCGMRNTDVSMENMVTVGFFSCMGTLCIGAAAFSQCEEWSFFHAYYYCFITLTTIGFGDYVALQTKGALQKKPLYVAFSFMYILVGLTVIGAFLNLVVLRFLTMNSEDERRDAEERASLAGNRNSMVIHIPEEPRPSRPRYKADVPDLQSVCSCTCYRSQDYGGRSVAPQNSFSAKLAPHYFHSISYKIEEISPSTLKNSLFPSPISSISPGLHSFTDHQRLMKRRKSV
# KCNQ1 act – potentiators or activators of human KCNQ1 potassium channel; CHO-K1 KCNQ1, thallium flux FluxOR fluorescence; hits give high values; B-score at 10 µM; 310,000 compounds, 0.35% hits;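 active = fluorescence ratio B-score, a plate-corrected score, at least three library SD, with initial intensity B-score within 5 SD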
#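 Medium – assay buffer, equal DMSO in all wells · Material – CHO-K1 cell line with stable KCNQ1 potassium channel expression · Signal – kinetic FluxOR thallium fluorescence, 10-s 1-Hz baseline, 110-s post-stimulus read · Compound – single concentration per compound, DMSO matched to controls · Schedule – 37 °C overnight plating, 90-min dark dye load, 20-min compound pretreatment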
# hERG protect – compounds protecting human hERG from proarrhythmic drug block. activation (rescue from dofetilide block), less the hit threshold, % at 10 µM. Q12809. CHO-hERG, FluxOR thallium flux, dofetilide IC70 present. 310,000 compounds, 0.51% hits;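 active = activation above the mean of controls blocked by dofetilide plus 5 SD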;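 note: thallium influx through hERG after potassium depolarization seen as dye fluorescence rise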
# KCNK3 inh – human KCNK3 channel inhibition, primary screen. O14649. CHO-KCNK3 thallium flux, FluxOR fluorescence; hits give low values. B-score at 10 µM. 340,000 compounds, 0.84% hits;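 active = B-score under library mean minus 4 SD, starting fluorescence ratio at most library mean plus 5 SD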;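 note: more negative B-score means stronger inhibition of thallium flux through KCNK3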
# KCNQ1 inh valid – confirmation of human KCNQ1 potassium channel inhibitors; AID 588353; inhibition, % at 10 µM; shares compounds with KCNQ1 inh; KCNQ1 cell line, FluxOR thallium flux fluorescence; 1,600 compounds, 93% hits;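 active = primary screen active, with duplicate mean exceeding buffer control mean plus 3 SD of buffer wells, cut at about 28% in these data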;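 note: 0% = buffer control ratio and 100% = XE991 inhibitor control ratio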
# CHO KCNQ1 ctr – counter-screen for KCNQ1 inhibitors: effect in parental CHO cells | shares compounds with KCNQ1 inh | 1,600 compounds, 21% hits | AID 588366 | parental CHO-K1, FluxOR thallium flux fluorescence ratio; hits give low values; zero means no signal rise above baseline | fluorescence ratio (Tl flux) at 10 µM;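 active = mean of duplicate thallium-flux fluorescence ratios in parental host cells more than 5 SD below the buffer control mean, cut at about 0.38 in these data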;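 note: ratio is peak minus minimum fluorescence divided by baseline fluorescence; actives read low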
# KCNQ1 APC inh – confirmation of human KCNQ1 potassium channel inhibitors by electrophysiology | shares compounds with KCNQ1 inh | KCNQ1-CHO cells, automated patch clamp current | calls only at 10 µM | 490 compounds, 20% hits;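 active = KCNQ1 current drop exceeding 3 SD of negative control wells, seen in both duplicate runs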;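 note: steady state current during a 2 s step from -80 to +40 mV; negative values mean current inhibition and positive values mean potentiation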
# KCNQ2 inh – selectivity of KCNQ1 inhibitors: inhibition of rat KCNQ2 channel; KCNQ2 cells, FluxOR thallium flux fluorescence; inhibition, % at 10 µM; 1,600 compounds, 71% hits; shares compounds with KCNQ1 inh;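 active = mean percent inhibition of the KCNQ2 thallium signal more than 5 SD above the buffer-only control wells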;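 note: KCNQ2 expressed in CHO cells; 0% = buffer control wells and 100% = XE-991 inhibitor control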
# KCNQ1-KCNE1 inh – KCNQ1 inhibitor that also blocks human KCNQ1/KCNE1 channel. shares compounds with KCNQ1 inh. inhibition, % at 10 µM. 1,600 compounds, 77% hits. KCNQ1/KCNE1 cells, FluxOR thallium flux fluorescence;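 active = mean percent inhibition of duplicate wells above the buffer-only control mean plus 3 SD of those controls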;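 note: 0% = buffer only wells and 100% = XE-991 inhibitor control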
# * marks the source's active call; other numbers are inactive results; i = inactive; / = not tested or not shown; + = active, no number.
SMILES,KCNQ1 inh,KCNK9 block,KCNQ1 act,hERG protect,KCNK3 inh,KCNQ1 inh valid,CHO KCNQ1 ctr,KCNQ2 inh,KCNQ1-KCNE1 inh,others
CCOC(=O)Cc1c(Sc2ccccc2)c2ccccc2n1C,7*,-8*,i,-3,i,94*,0.47,88%*,114%*,KCNQ1 APC inh=i
COc1ccc(C(=O)N2CCCC(CCC(=O)NCc3ccccc3F)C2)c(OC)n1 (stereo unspecified),i,i,i,-9,i,/,/,/,/,
COC(=O)c1c(C)oc2ccc(N(C(=O)c3ccncc3)S(=O)(=O)c3ccc4ccccc4c3)cc12,8*,i,i,-10,i,136*,0.4,110%*,140%*,
F[B-](F)(F)COCc1ccccc1Br,/,/,/,/,i,/,/,/,/,
CC(C)(C)c1ccccc1NC(=O)N1CCNC(=O)C1CC(=O)Nc1ccc(F)cc1 (stereo unspecified),i,i,i,-5,i,/,/,/,/,
O=C(/C=C/c1ccc(F)cc1)c1cc(Br)ccc1O,i,i,i,-7,i,/,/,/,/,
Cc1c(C(=O)Nc2nnc(C(F)(F)F)s2)oc2ccccc12,7*,i,i,-11,i,69*,0.54,i,i,
CN=C1N(C)C[C@@H]2[C@@H]3C(=O)N(Cc4ccccc4)C(=O)[C@@H]3[C@](Cc3ccccc3)(C(=O)OC)N12,/,/,/,/,i,/,/,/,/,
COc1cc(C(=O)Nc2cccc(C)c2C)ccc1OCC(=O)N1CCOCC1,/,/,/,/,i,/,/,/,/,
Cc1ccc(NC(=O)Nc2nnc(-c3ccncc3)s2)cc1C,11*,i,i,-8,i,105*,0.5,i,57%*,KCNQ1 APC inh=i
COc1cc(C2c3cc4c(cc3C(OC3OC5COC(c6cccs6)OC5C(O)C3O)C3COC(=O)C23)OCO4)cc(OC)c1O (stereo unspecified),8*,i,i,-13,i,/,/,/,/,
COc1ccc(Cl)cc1NC(=O)Cc1c(F)cccc1Cl,i,i,i,-6,i,/,/,/,/,
Cc1ccc(S(=O)(=O)N2CCC(C(=O)Nc3ccccc3N3CCCC3)CC2)cc1C,i,i,i,-15,i,/,/,/,/,
Cn1c(=O)c(NCCc2ccccc2)c2c3c(cccc31)C(=O)c1ccccc1-2,29*,i,i,-44,i,+,0.004*,i,i,
COc1cc(/C=C/C(=O)c2ccc3c(c2)OCO3)cc(Cl)c1O,6*,-7*,i,-12,i,/,/,/,/,
NCCC(=O)N1c2ccccc2Sc2ccc(Cl)cc21,7*,i,i,-8,i,72*,0.47,i,62%*,
O=C(NCCCN1CCCC1=O)c1ccccc1OCc1ccc(Cl)cc1Cl,/,/,/,/,i,/,/,/,/,
O=C(Nc1ccccn1)c1cc(-c2cccc(Cl)c2)nc2ccccc12,7*,i,i,-19,i,92*,0.41,115%*,151%*,KCNQ1 APC inh=i
Cc1nc(N2CCN(c3ccccn3)CC2)c2c(C)c(C(=O)Nc3ccc(Br)cc3C)sc2n1,7*,i,i,-13,i,82*,0.45,98%*,104%*,
CCOC(=O)Nc1cc(C)ccc1OC,i,i,i,-7,i,/,/,/,/,
COC(=O)c1coc(-c2ccc(OC)cc2)c1C(=O)OC,i,i,i,-8,i,/,/,/,/,
O=c1ccc2cc3c4c(c2o1)CCCN4CCC3,i,i,i,-48,i,/,/,/,/,
COc1ccc2c(c1)c(CC(=O)Nc1ccccc1OC)c(C)n2C(=O)c1ccc(Cl)cc1,7*,i,i,-7,i,43*,0.39,91%*,48%*,
